According to ChEMBL document CHEMBL3525903 (Drug Metab Dispos, 2013):

Experiments:
[1] = Inhibition of human P-glycoprotein expressed in pig LLC-PK1 cells assessed as reduction of [3H]digoxin substrate transport from basolateral to apical side by liquid scintillation counting; assay type: ADME, cell-based
[2] = target: ATP-binding cassette sub-family C member 2 (Homo sapiens, UniProt Q92887); assay: Inhibition of human MRP2 expressed in MDCK2 cells assessed as reduction of [3H]E217betaG substrate transport up to 100 uM by liquid scintillation counting; assay type: ADME, cell-based; conditions: mdck-ii
Method in brief: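 Membrane vesicles made from MDCKII cells expressing BCRP or MRP2, and from parental cells (1 μg/μL protein). Run in Tris-sucrose buffer, pH 7.4, with 10 mM MgCl2, creatine phosphokinase and ATP, or AMP as control. Substrates: 0.035 μM [3H]E-sul for BCRP, 2 min; 0.033 μM [3H]E217βG for MRP2, 5 min; both at 37 °C. Stopped ice-cold, filtered, and counted by scintillation.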

[3] = target: T1, Solute carrier organic anion transporter family member 1B3 (Homo sapiens, UniProt Q9NPD5); assay: Inhibition of OATP1B3 (unknown origin) expressed in HEK293 cells assessed as reduction of [3H]CCK8 substrate uptake at 100 uM by liquid scintillation counting; assay type: ADME, cell-based; conditions: hek293, 100 µM
T1 sequence (Q9NPD5 whole entry): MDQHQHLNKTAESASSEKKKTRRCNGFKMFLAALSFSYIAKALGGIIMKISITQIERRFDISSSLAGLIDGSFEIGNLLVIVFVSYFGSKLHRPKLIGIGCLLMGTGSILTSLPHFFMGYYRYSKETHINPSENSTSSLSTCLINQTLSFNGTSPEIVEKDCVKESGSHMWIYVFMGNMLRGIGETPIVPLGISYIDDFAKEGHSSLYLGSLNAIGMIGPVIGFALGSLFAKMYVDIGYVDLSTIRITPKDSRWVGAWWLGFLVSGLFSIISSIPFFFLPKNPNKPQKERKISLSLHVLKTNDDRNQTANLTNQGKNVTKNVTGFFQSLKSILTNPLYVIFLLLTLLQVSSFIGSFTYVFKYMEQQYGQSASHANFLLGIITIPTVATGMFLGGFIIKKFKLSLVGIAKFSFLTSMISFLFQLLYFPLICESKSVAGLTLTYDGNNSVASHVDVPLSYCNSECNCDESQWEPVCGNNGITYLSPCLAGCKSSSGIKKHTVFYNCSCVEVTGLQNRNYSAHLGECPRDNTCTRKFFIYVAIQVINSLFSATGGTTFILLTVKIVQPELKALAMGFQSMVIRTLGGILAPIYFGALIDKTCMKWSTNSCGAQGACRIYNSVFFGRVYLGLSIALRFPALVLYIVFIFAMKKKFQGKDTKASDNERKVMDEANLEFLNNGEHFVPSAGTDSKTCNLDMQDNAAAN
Method in brief: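 HEK293 cells transiently transfected with OAT, OATP or OCT plasmid (FuGENE6; 24 h, then 24 h more with sodium butyrate), or stable OCTN1/OCTN2 lines; vector-transfected cells as control. Washed, preincubated 15–60 min at 37 °C in modified Krebs-Henseleit/25 mM HEPES buffer. Uptake of radiolabelled substrate, 100 µM inhibitor. Cells lysed in NaOH and counted by scintillation; counts normalised to medium radioactivity and Lowry protein; vector uptake subtracted.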

[4] = Protein binding in plasma (unknown origin); assay type: ADME, cell-free; conditions: read-out: PPB (converted)
P-glycoprotein = assay: Permeability assessed as human P-glycoprotein-mediated transport across basolateral to apical side expressed in pig LLC-PK1 cells at 2 uM by liquid scintillation counting; assay type: ADME, cell-based
[5] = target: T2, Solute carrier organic anion transporter family member 1B1 (Homo sapiens, UniProt Q9Y6L6); assay: Inhibition of OATP1B1 (unknown origin) expressed in HEK293 cells assessed as reduction of [3H]E217betaG substrate uptake by liquid scintillation counting; assay type: ADME, cell-based
T2 sequence (Q9Y6L6 whole entry): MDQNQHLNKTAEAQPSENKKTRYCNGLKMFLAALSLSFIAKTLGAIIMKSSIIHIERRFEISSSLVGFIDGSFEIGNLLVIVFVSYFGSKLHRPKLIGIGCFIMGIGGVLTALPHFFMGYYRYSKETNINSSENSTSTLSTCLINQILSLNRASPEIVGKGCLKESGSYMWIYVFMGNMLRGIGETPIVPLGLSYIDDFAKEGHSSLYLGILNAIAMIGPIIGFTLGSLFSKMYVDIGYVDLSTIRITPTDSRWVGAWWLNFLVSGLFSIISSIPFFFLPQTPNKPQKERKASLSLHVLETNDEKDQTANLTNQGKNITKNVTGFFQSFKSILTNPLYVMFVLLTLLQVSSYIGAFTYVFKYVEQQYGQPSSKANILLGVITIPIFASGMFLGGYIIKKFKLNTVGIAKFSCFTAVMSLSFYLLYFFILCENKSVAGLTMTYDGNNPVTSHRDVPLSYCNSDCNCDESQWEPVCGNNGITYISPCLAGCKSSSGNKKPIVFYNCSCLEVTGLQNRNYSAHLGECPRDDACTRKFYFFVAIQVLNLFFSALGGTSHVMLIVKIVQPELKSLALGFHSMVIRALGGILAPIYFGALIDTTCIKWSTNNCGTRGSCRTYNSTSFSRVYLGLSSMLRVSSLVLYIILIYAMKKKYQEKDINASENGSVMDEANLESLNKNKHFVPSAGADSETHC

[6] = Maximal inhibition of human P-glycoprotein expressed in pig LLC-PK1 cells assessed as reduction of [3H]digoxin substrate transport at 100 uM by liquid scintillation counting; assay type: ADME, cell-based; conditions: llc-pk1, 100 µM
Method in brief: (§1)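 P-gp-expressing and parental LLC-PK1 monolayers were grown on transwell inserts for 6–7 days to confluence and switched to serum-free M199 1 h before assay. [3H]digoxin was given apical-to-basal or basal-to-apical, with inhibitor in both chambers, at 37 °C, solvent ≤0.5%. Receiver samples were scintillation-counted and Papp taken from the linear phase. Results are % of control BtoA transport, mean ± S.D., n≥3.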

[7] = Inhibition of human P-glycoprotein expressed in pig LLC-PK1 cells assessed as reduction of [3H]digoxin substrate transport by liquid scintillation counting; assay type: ADME, cell-based; method in brief: as §1

ATP-binding cassette sub-family C member 2, sequence (Q92887 whole entry): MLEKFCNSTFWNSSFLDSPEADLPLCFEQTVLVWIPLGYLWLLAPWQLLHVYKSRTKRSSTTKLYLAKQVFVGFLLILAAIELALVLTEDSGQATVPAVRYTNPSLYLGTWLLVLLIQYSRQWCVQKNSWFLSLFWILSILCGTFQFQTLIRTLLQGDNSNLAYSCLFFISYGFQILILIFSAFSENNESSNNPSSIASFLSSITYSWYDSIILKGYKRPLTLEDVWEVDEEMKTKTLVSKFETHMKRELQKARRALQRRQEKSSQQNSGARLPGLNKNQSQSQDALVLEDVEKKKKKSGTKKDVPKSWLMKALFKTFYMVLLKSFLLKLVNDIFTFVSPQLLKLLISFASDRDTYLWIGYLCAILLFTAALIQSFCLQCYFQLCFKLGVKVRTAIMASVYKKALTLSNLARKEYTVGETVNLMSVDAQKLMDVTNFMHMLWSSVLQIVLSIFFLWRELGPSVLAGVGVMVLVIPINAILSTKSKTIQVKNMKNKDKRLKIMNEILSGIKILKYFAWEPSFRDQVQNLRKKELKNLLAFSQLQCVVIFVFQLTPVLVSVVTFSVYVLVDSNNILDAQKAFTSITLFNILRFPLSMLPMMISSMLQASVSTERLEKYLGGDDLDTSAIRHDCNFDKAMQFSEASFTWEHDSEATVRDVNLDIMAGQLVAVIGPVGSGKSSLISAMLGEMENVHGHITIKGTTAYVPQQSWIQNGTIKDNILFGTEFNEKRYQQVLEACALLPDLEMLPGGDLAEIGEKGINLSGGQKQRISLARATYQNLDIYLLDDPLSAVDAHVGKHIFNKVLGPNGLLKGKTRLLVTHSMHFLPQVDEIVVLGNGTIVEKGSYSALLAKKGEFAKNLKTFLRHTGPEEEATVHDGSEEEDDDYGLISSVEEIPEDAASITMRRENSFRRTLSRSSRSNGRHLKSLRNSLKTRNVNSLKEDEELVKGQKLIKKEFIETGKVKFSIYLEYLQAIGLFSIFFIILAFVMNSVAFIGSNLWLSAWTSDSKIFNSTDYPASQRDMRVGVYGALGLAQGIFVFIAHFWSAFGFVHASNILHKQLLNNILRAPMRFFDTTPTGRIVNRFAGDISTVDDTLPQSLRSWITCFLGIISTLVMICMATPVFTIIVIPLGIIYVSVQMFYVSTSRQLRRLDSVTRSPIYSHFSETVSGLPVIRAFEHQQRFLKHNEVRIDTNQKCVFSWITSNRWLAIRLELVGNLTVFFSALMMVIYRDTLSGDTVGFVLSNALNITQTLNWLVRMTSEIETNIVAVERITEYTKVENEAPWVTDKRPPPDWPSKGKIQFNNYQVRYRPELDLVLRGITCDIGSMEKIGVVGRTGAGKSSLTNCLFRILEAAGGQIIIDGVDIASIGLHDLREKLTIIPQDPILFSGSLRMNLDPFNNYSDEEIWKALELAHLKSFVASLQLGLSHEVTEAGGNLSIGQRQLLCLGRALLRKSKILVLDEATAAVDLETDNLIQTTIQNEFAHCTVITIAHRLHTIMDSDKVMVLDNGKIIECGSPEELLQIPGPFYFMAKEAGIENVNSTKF

With `CC#CCn1c(N2CCC[C@@H](N)C2)nc2c1c(=O)n(Cc1nc(C)c3ccccc3n1)c(=O)n2C` [LINAGLIPTIN] the IC50 [1] was 66.1 µM, the “inhibition (INH)” value [2] was “Not Active” and the “inhibition (INH)” value [3] was 3.39%. The fraction unbound [4] was 0.2, the Papp B→A at 2 µM (P-glycoprotein) was 39.4 ×10⁻⁶ cm/s and the IC50 [5] was greater than 100 µM. The “inhibition (INH)” value [6] was “Active” and the “inhibition (INH)” value [7] was “Dose-dependent effect”.
